For data set [1], the system named is Homo sapiens. The data set is described as follows: Toxicity in patient with severe malaria assessed as pain at drug infusion site at 3 to 12 g, iv for 30 mins via infusion pump. The data set is classed as organism-based. The conditions noted are these: in vivo, 0.5 h.
For data set [2], the system named is Homo sapiens. The data set is described as follows: Toxicity in patient with severe malaria assessed as effect on respiratory rate at 3 to 12 g, iv for 30 mins via infusion pump measured after drug infusion. The settings on record: in vivo, 0.5 h. The format is organism-based.
A short description of data set [3]: Plasma concentration in patient with severe malaria at 6 g, iv for 30 mins via infusion pump. The data set is classed as ADME, organism-based. The settings on record: human. Put shortly: (§1)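 Adults with moderately severe malaria, all on IV quinine, were placed in groups of 10 per dose. L-arginine was diluted in normal saline to 10% or less and given IV through an antecubital cannula over 30 min. Plasma was taken at 8–11 time points up to 24 h, separated within 30 min and stored at −70°C. Samples were ethanol-deproteinized with norleucine as internal standard, AccQFluor-derivatized and measured by HPLC. Peak was taken after the end of infusion.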

Data set [4] deals with Homo sapiens. The data set is described as follows: Toxicity in patient with severe malaria assessed as decrease of diastolic blood pressure at 12 g, iv for 30 mins via infusion pump. The format is organism-based, Artery. The conditions noted are these: in vivo, 0.5 h. The procedure, abridged: (§2)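 In adults with malaria on IV quinine, 10 per dose, systolic and diastolic blood pressure were recorded at baseline and immediately at the end of a 30-min IV L-arginine infusion (in saline, 10% or less). They were followed afterward to check return to baseline. Mean change was given with 95% CI and P value.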

Data set [5] relates to Homo sapiens. The data set is described as follows: Toxicity in patient with severe malaria assessed as effect on respiratory rate at 3 to 12 g, iv for 30 mins via infusion pump measured during drug infusion. The format is organism-based. The settings on record: in vivo, 0.5 h.
Data set [6] can be described thus: Primary phase half life in patient with severe malaria administered as iv for 30 mins via infusion pump. The format is ADME, organism-based. The conditions noted are these: human, in vivo, read-out: alphat1/2. Put shortly:
(§3)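 Half-lives came from a population model fitted in NONMEM (FOCE with interaction) to plasma HPLC levels from infused patients and from patients not given L-arginine. The model was two-compartment linear with first-order elimination and combined proportional and additive residual error. Baseline and natural recovery were fitted by a second-order polynomial. CV% was estimated by simulation assuming a log-normal distribution.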

A short description of data set [7]: Plasma concentration in patient with severe malaria at 3 g, iv for 30 mins via infusion pump. The format is ADME, organism-based. The conditions noted are these: human. The procedure, abridged: as §1
The test system of data set [8] is Homo sapiens. Briefly: Toxicity in patient with severe malaria assessed as decrease of systolic blood pressure at 3 to 6 g, iv for 30 mins via infusion pump. The conditions noted are these: in vivo, 0.5 h. The data set is classed as organism-based, Artery. Put shortly: as §2
In data set [9] the test system is Homo sapiens. The data set is described as follows: Toxicity in patient with severe malaria assessed as decrease of systolic blood pressure at 12 g, iv for 30 mins via infusion pump. The format is organism-based, Artery. The settings on record: in vivo, 0.5 h. The procedure, abridged:
as §2

Data set [10] deals with Homo sapiens. Briefly: Toxicity in patient with severe malaria assessed as inflammation at 3 to 12 g, iv for 30 mins via infusion pump. The data set is classed as organism-based. The conditions noted are these: in vivo, 0.5 h.
Data set [11] relates to Homo sapiens. Briefly: Toxicity in patient with severe malaria assessed as effect on pulse rate at 3 to 12 g, iv for 30 mins via infusion pump measured during drug infusion. The data set is classed as organism-based. The settings on record: in vivo, 0.5 h.
Data set [12] has as its system Homo sapiens. Briefly: Toxicity in patient with severe malaria assessed as effect on pulse rate at 3 to 12 g, iv for 30 mins via infusion pump measured after drug infusion. The conditions noted are these: in vivo, 0.5 h. The data set is classed as organism-based.
A short description of data set [13]: Plasma concentration in patient with severe malaria at 12 g, iv for 30 mins via infusion pump. The data set is classed as ADME, organism-based. The conditions noted are these: human. The procedure, abridged:
as §1

Data set [14] has as its system Homo sapiens. Briefly: Toxicity in patient with severe malaria assessed as decrease of diastolic blood pressure at 3 to 6 g, iv for 30 mins via infusion pump. The data set is classed as organism-based, Artery. The conditions noted are these: in vivo, 0.5 h. Put shortly:
as §2

Data set [15] in a line: Terminal half life in patient with severe malaria administered as iv for 30 mins via infusion pump. The format is ADME, organism-based. The conditions noted are these: human, in vivo, read-out: beta t1/2 (converted). The procedure, abridged:
as §3

We go through 1 compound from ChEMBL document CHEMBL1687716, “Pharmacokinetics of L-arginine in adults with moderately severe malaria” (Antimicrob Agents Chemother, 2008).

On to `N=C(N)NCCC[C@H](N)C(=O)O` [ARGININE], for which the Activity entry with Homo sapiens [1] is “Non-toxic”; in the data set on Homo sapiens [2] it was “Non-toxic”; in the data set on Homo sapiens [4] it was 5 mmHg; in the data set with Homo sapiens [5], “Non-toxic”; with Homo sapiens [8] it was “Non-toxic”; with Homo sapiens [9], 5 mmHg. In addition, the Activity entry in the data set with Homo sapiens [10], in the data set on Homo sapiens [11], with Homo sapiens [12] and in the data set on Homo sapiens [14] was “Non-toxic” each time. The concentration at 0.5 h in data set [3] came out at 809 µM; in [7], 288 µM; in [13], 1310 µM. The values for the half-life in data set [6] and in data set [15] were 0.25 h and 3.75 h, respectively.
